Tests used:
Thyroid gland [1] = assay: Biodistribution in ICR mouse thyroid at 5 to 10 uCi, iv after 1 hr; assay type: ADME, organism-based; conditions: in vivo
Method in brief: (§1)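 Male ICR mice (22–25 g) under isoflurane anesthesia; [125I] or [18F] tracer (5–10 μCi) in 0.15 mL of 0.1% bovine serum albumin solution injected into the tail vein. Groups of n = 3 per time point, killed by cervical dislocation. Organs removed, weighed and gamma-counted against diluted aliquots of injected dose, giving % dose/organ and % ID/g. Total blood activity assumed as 7% of body weight.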

Zone of skin [2] = assay: Biodistribution in ICR mouse skin at 5 to 10 uCi, iv after 30 mins; assay type: ADME, organism-based; conditions: in vivo, 0.5 h; method in brief: as §1
Zone of skin [3] = assay: Biodistribution in ICR mouse skin at 5 to 10 uCi, iv after 2 hrs; assay type: ADME, organism-based; conditions: in vivo; method in brief: as §1
Heart [4] = assay: Biodistribution in ICR mouse heart at 5 to 10 uCi, iv after 2 mins; assay type: ADME, organism-based; conditions: in vivo; method in brief: as §1
Zone of skin [5] = assay: Biodistribution in ICR mouse skin at 5 to 10 uCi, iv after 2 mins; assay type: ADME, organism-based; conditions: in vivo; method in brief: as §1
Lung [6] = assay: Biodistribution in ICR mouse lung at 5 to 10 uCi, iv after 30 mins; assay type: ADME, organism-based; conditions: in vivo, 0.5 h; method in brief: as §1
Zone of skin [7] = assay: Biodistribution in ICR mouse skin at 5 to 10 uCi, iv after 1 hr; assay type: ADME, organism-based; conditions: in vivo; method in brief: as §1
Blood [8] = assay: Biodistribution in ICR mouse blood at 5 to 10 uCi, iv after 30 mins; assay type: ADME, organism-based; conditions: in vivo, 0.5 h; method in brief: as §1
Blood [9] = assay: Biodistribution in ICR mouse blood at 5 to 10 uCi, iv after 2 hrs; assay type: ADME, organism-based; conditions: in vivo; method in brief: as §1
Muscle tissue [10] = assay: Biodistribution in ICR mouse muscle at 5 to 10 uCi, iv after 2 mins; assay type: ADME, organism-based; conditions: in vivo; method in brief: as §1
Brain [11] = assay: Biodistribution in ICR mouse brain at 5 to 10 uCi, iv after 2 mins; assay type: ADME, organism-based; conditions: in vivo; method in brief: as §1
Thyroid gland [12] = assay: Biodistribution in ICR mouse thyroid at 5 to 10 uCi, iv after 30 mins; assay type: ADME, organism-based; conditions: in vivo, 0.5 h; method in brief: as §1
Lung [13] = assay: Biodistribution in ICR mouse lung at 5 to 10 uCi, iv after 1 hr; assay type: ADME, organism-based; conditions: in vivo; method in brief: as §1
Heart [14] = assay: Biodistribution in ICR mouse heart at 5 to 10 uCi, iv after 1 hr; assay type: ADME, organism-based; conditions: in vivo; method in brief: as §1
Liver [15] = assay: Biodistribution in ICR mouse liver at 5 to 10 uCi, iv after 1 hr; assay type: ADME, organism-based; conditions: in vivo; method in brief: as §1
Kidney [16] = assay: Biodistribution in ICR mouse kidney at 5 to 10 uCi, iv after 1 hr; assay type: ADME, organism-based; conditions: in vivo; method in brief: as §1
Muscle tissue [17] = assay: Biodistribution in ICR mouse muscle at 5 to 10 uCi, iv after 2 hrs; assay type: ADME, organism-based; conditions: in vivo; method in brief: as §1
Kidney [18] = assay: Biodistribution in ICR mouse kidney at 5 to 10 uCi, iv after 2 mins; assay type: ADME, organism-based; conditions: in vivo; method in brief: as §1
Lung [19] = assay: Biodistribution in ICR mouse lung at 5 to 10 uCi, iv after 2 hrs; assay type: ADME, organism-based; conditions: in vivo; method in brief: as §1
Muscle tissue [20] = assay: Biodistribution in ICR mouse muscle at 5 to 10 uCi, iv after 1 hr; assay type: ADME, organism-based; conditions: in vivo; method in brief: as §1
Blood [21] = assay: Biodistribution in ICR mouse blood at 5 to 10 uCi, iv after 1 hr; assay type: ADME, organism-based; conditions: in vivo; method in brief: as §1
Thyroid gland [22] = assay: Biodistribution in ICR mouse thyroid at 5 to 10 uCi, iv after 2 mins; assay type: ADME, organism-based; conditions: in vivo; method in brief: as §1
Lung [23] = assay: Biodistribution in ICR mouse lung at 5 to 10 uCi, iv after 2 mins; assay type: ADME, organism-based; conditions: in vivo; method in brief: as §1
Heart [24] = assay: Biodistribution in ICR mouse heart at 5 to 10 uCi, iv after 30 mins; assay type: ADME, organism-based; conditions: in vivo, 0.5 h; method in brief: as §1
Muscle tissue [25] = assay: Biodistribution in ICR mouse muscle at 5 to 10 uCi, iv after 30 mins; assay type: ADME, organism-based; conditions: in vivo, 0.5 h; method in brief: as §1
Brain [26] = assay: Biodistribution in ICR mouse brain at 5 to 10 uCi, iv after 30 mins; assay type: ADME, organism-based; conditions: in vivo, 0.5 h; method in brief: as §1
Spleen [27] = assay: Biodistribution in ICR mouse spleen at 5 to 10 uCi, iv after 30 mins; assay type: ADME, organism-based; conditions: in vivo, 0.5 h; method in brief: as §1
Liver [28] = assay: Biodistribution in ICR mouse liver at 5 to 10 uCi, iv after 2 hrs; assay type: ADME, organism-based; conditions: in vivo; method in brief: as §1
Spleen [29] = assay: Biodistribution in ICR mouse spleen at 5 to 10 uCi, iv after 2 mins; assay type: ADME, organism-based; conditions: in vivo; method in brief: as §1
Liver [30] = assay: Biodistribution in ICR mouse liver at 5 to 10 uCi, iv after 2 mins; assay type: ADME, organism-based; conditions: in vivo; method in brief: as §1
Kidney [31] = assay: Biodistribution in ICR mouse kidney at 5 to 10 uCi, iv after 30 mins; assay type: ADME, organism-based; conditions: in vivo, 0.5 h; method in brief: as §1
[32] = Partition coefficient, log P of the compound; assay type: physicochemical; conditions: octanol/water
Method in brief: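 [125I] or [18F] tracer mixed with 3 g each of 1-octanol and 0.1 M phosphate buffer pH 7.4. Vortexed 3 min at room temperature, then centrifuged 5 min. Two 0.5 g samples from each layer counted; PC is the ratio of cpm/g in octanol to cpm/g in buffer. The octanol layer was repartitioned until values were consistent.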

Liver [33] = assay: Biodistribution in ICR mouse liver at 5 to 10 uCi, iv after 30 mins; assay type: ADME, organism-based; conditions: in vivo, 0.5 h; method in brief: as §1
Kidney [34] = assay: Biodistribution in ICR mouse kidney at 5 to 10 uCi, iv after 2 hrs; assay type: ADME, organism-based; conditions: in vivo; method in brief: as §1
Brain [35] = assay: Biodistribution in ICR mouse brain at 5 to 10 uCi, iv after 1 hr; assay type: ADME, organism-based; conditions: in vivo; method in brief: as §1
Heart [36] = assay: Biodistribution in ICR mouse heart at 5 to 10 uCi, iv after 2 hrs; assay type: ADME, organism-based; conditions: in vivo; method in brief: as §1
Brain [37] = assay: Biodistribution in ICR mouse brain at 5 to 10 uCi, iv after 2 hrs; assay type: ADME, organism-based; conditions: in vivo; method in brief: as §1
Blood [38] = assay: Biodistribution in ICR mouse blood at 5 to 10 uCi, iv after 2 mins; assay type: ADME, organism-based; conditions: in vivo; method in brief: as §1
Spleen [39] = assay: Biodistribution in ICR mouse spleen at 5 to 10 uCi, iv after 2 hrs; assay type: ADME, organism-based; conditions: in vivo; method in brief: as §1
Spleen [40] = assay: Biodistribution in ICR mouse spleen at 5 to 10 uCi, iv after 1 hr; assay type: ADME, organism-based; conditions: in vivo; method in brief: as §1
[41] = Displacement of [125I]IMPY from beta amyloid protein plaques in Alzheimer's disease patient brain; set-up: species or system Homo sapiens
Method in brief: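 Competition binding to pooled gray-matter homogenates from four AD brains (approximately 100 mg wet tissue/mL in PBS pH 7.4; 20–50 μg per tube). [125I]2 at 0.04–0.06 nM; inhibitors 10^-5–10^-10 M in PBS with 0.1% BSA; final volume 1 mL. Nonspecific binding with 600 nM 2. Incubated 37 °C, 2 h; GF/B filtration, gamma counting. Ki from nonlinear regression.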

SMILES: CN(C)c1ccc(-c2cn(-c3ccc(OCC[18F])cc3)nn2)cc1
- Drug uptake (Thyroid gland [1]): 3.25 % ID/g
- Drug uptake (Zone of skin [2]): 1.82 % ID/g
- Drug uptake (Zone of skin [3]): 1.42 % ID/g
- Drug uptake (Heart [4]): 4.25 % ID/g
- Drug uptake (Zone of skin [5]): 0.51 % ID/g
- Drug uptake (Lung [6]): 2.72 % ID/g
- Drug uptake (Zone of skin [7]): 1.72 % ID/g
- Drug uptake (Blood [8]): 2.65 % ID/g
- Drug uptake (Blood [9]): 2.3 % ID/g
- Drug uptake (Muscle tissue [10]): 0.73 % ID/g
- Drug uptake (Brain [11]): 5.92 % ID/g
- Drug uptake (Thyroid gland [12]): 1.89 % ID/g
- Drug uptake (Lung [13]): 2.03 % ID/g
- Drug uptake (Heart [14]): 2.02 % ID/g
- Drug uptake (Liver [15]): 3.52 % ID/g
- Drug uptake (Kidney [16]): 2.44 % ID/g
- Drug uptake (Muscle tissue [17]): 1.11 % ID/g
- Drug uptake (Kidney [18]): 6.94 % ID/g
- Drug uptake (Lung [19]): 1.79 % ID/g
- Drug uptake (Muscle tissue [20]): 1.33 % ID/g
- Drug uptake (Blood [21]): 2.45 % ID/g
- Drug uptake (Thyroid gland [22]): 1.41 % ID/g
- Drug uptake (Lung [23]): 5.68 % ID/g
- Drug uptake (Heart [24]): 2.28 % ID/g
- Drug uptake (Muscle tissue [25]): 1.51 % ID/g
- Drug uptake (Brain [26]): 2.53 % ID/g
- Drug uptake (Spleen [27]): 2.21 % ID/g
- Drug uptake (Liver [28]): 2.69 % ID/g
- Drug uptake (Spleen [29]): 4.04 % ID/g
- Drug uptake (Liver [30]): 11.6 % ID/g
- Drug uptake (Kidney [31]): 3.35 % ID/g
- logP [32]: 2.7
- Drug uptake (Liver [33]): 5.54 % ID/g
- Drug uptake (Kidney [34]): 2.01 % ID/g
- Drug uptake (Brain [35]): 2.34 % ID/g
- Drug uptake (Heart [36]): 1.83 % ID/g
- Drug uptake (Brain [37]): 2.08 % ID/g
- Drug uptake (Blood [38]): 2.63 % ID/g
- Drug uptake (Spleen [39]): 1.43 % ID/g
- Drug uptake (Spleen [40]): 1.66 % ID/g

SMILES: CN(C)c1ccc(-c2cn(-c3ccc(OCCC[18F])cc3)nn2)cc1
- Drug uptake (Thyroid gland [1]): 16.87 % ID/g
- Drug uptake (Zone of skin [2]): 1.41 % ID/g
- Drug uptake (Zone of skin [3]): 0.11 % ID/g
- Drug uptake (Heart [4]): 5.79 % ID/g
- Drug uptake (Zone of skin [5]): 0.93 % ID/g
- Drug uptake (Lung [6]): 2.4 % ID/g
- Drug uptake (Zone of skin [7]): 0.41 % ID/g
- Drug uptake (Blood [8]): 1.91 % ID/g
- Drug uptake (Blood [9]): 0.31 % ID/g
- Drug uptake (Muscle tissue [10]): 0.89 % ID/g
- Drug uptake (Brain [11]): 6.56 % ID/g
- Drug uptake (Thyroid gland [12]): 9.62 % ID/g
- Drug uptake (Lung [13]): 0.88 % ID/g
- Drug uptake (Heart [14]): 0.69 % ID/g
- Drug uptake (Liver [15]): 2.06 % ID/g
- Drug uptake (Kidney [16]): 2.69 % ID/g
- Drug uptake (Muscle tissue [17]): 0.1 % ID/g
- Drug uptake (Kidney [18]): 9.01 % ID/g
- Drug uptake (Lung [19]): 0.76 % ID/g
- Drug uptake (Muscle tissue [20]): 0.36 % ID/g
- Drug uptake (Blood [21]): 0.75 % ID/g
- Drug uptake (Thyroid gland [22]): 1.57 % ID/g
- Drug uptake (Lung [23]): 7.65 % ID/g
- Drug uptake (Heart [24]): 1.93 % ID/g
- Drug uptake (Muscle tissue [25]): 1.03 % ID/g
- Drug uptake (Brain [26]): 2.84 % ID/g
- Drug uptake (Spleen [27]): 1.29 % ID/g
- Drug uptake (Liver [28]): 0.76 % ID/g
- Drug uptake (Spleen [29]): 3.98 % ID/g
- Drug uptake (Liver [30]): 15.6 % ID/g
- Drug uptake (Kidney [31]): 3.68 % ID/g
- logP [32]: 2.7
- Drug uptake (Liver [33]): 5.06 % ID/g
- Drug uptake (Kidney [34]): 0.35 % ID/g
- Drug uptake (Brain [35]): 1.81 % ID/g
- Drug uptake (Heart [36]): 0.23 % ID/g
- Drug uptake (Brain [37]): 1.29 % ID/g
- Drug uptake (Blood [38]): 3.23 % ID/g
- Drug uptake (Spleen [39]): 0.17 % ID/g
- Drug uptake (Spleen [40]): 0.58 % ID/g

SMILES: CN(C)c1ccc(-c2cn(-c3ccc(OCCOCCOCCO)cc3)nn2)cc1
- Ki [41]: 16.5 nM

SMILES: CN(C)c1ccc(-c2cn(-c3ccc(OCCO)cc3)nn2)cc1
- Ki [41]: 10 nM

SMILES: CN(C)c1ccc(-c2cn(-c3ccc(OCCOCCOCCF)cc3)nn2)cc1
- Ki [41]: 8.4 nM

SMILES: CNc1ccc(-c2cn(-c3ccc(OCCOCCOCCF)cc3)nn2)cc1
- Ki [41]: 30 nM

Source: ChEMBL document CHEMBL1145427, “Quick assembly of 1,4-diphenyltriazoles as probes targeting beta-amyloid aggregates in Alzheimer's disease” (J Med Chem, 2007)
